In brackets after ≈: the same amount, converted by molar mass.
What was measured:
[1] = molecular target: T1, Tyrosine-protein kinase JAK3 (Homo sapiens, UniProt P52333)
T1 sequence (P52333 whole entry): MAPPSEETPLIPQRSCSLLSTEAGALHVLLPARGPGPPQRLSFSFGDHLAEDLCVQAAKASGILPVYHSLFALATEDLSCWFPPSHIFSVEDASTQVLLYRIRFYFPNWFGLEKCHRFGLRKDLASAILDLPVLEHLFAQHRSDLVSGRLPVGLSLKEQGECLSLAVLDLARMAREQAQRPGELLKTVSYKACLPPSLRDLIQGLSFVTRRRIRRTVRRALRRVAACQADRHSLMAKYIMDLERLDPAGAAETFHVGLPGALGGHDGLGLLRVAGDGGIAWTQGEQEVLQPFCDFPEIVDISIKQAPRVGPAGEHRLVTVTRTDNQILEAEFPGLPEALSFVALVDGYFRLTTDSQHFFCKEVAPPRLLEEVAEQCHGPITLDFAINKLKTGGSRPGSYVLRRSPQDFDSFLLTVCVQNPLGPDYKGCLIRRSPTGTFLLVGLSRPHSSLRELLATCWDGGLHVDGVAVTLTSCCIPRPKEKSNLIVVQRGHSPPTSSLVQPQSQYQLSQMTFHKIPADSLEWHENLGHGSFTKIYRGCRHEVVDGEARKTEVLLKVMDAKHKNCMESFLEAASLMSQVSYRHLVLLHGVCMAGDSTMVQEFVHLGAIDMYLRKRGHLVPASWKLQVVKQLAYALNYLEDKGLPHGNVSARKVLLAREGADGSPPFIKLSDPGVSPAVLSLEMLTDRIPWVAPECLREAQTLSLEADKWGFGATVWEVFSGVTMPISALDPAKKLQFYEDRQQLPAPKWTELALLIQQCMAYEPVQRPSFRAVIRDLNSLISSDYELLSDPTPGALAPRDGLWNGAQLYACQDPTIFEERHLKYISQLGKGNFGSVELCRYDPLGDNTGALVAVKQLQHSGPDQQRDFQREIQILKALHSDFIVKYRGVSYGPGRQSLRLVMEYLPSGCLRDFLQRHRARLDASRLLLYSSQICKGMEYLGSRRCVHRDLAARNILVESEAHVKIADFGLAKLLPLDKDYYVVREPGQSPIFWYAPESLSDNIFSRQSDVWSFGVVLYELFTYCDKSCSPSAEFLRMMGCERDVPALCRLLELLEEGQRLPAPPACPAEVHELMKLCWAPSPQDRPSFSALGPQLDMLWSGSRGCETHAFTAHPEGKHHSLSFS

[2] = molecular target: Non-receptor tyrosine-protein kinase TYK2 (Homo sapiens, UniProt P29597); assay: Inhibition of recombinant GST tagged TYK2 protein after 60 mins using FITC-Ahx-KKSRGDYMTMQIG-NH2 substrate
[3] = molecular target: Tyrosine-protein kinase JAK1 (Homo sapiens, UniProt P23458); assay: Inhibition of recombinant GST tagged JAK1 protein after 60 mins using FITC-Ahx-KKSRGDYMTMQIG-NH2 substrate
[4] = Dissociation constant, pKa of the compound; assay type: physicochemical
[5] = Growth inhibition of human SET2 cells expressing JAK2V617F mutant after 72 hrs by colorimetric WST1 assay; assay type: functional; settings: SET-2, 72 h
In short: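 Megakaryoblastic SET-2 cells were grown in RPMI with 10% FCS, 2 mM L-glutamine and 1% penicillin/streptomycin. Cells were exposed to an 8-point compound concentration range for 72 h. Proliferation was read by WST-1 colorimetric viability, relative to DMSO vehicle controls.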

[6] = molecular target: Tyrosine-protein kinase JAK2 (Homo sapiens, UniProt O60674)
[7] = Partition coefficient, log P of the compound; assay type: physicochemical; settings: octanol/water
[8] = Volume of distribution at steady state in rat at 1 mg/kg, iv or 3 mg/kg, po by MS/MS analysis; assay type: ADME, organism-based; settings: in vivo, read-out: Vdss
In short: (§1)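 Conscious, fed, permanently cannulated female rats, n=4; 1 mg/kg iv via femoral vein in 30% NMP/PEG200, and 3 mg/kg po by gavage in 50% aqueous PEG200, crossover with 48 h washout. Arterial blood was sampled for 48 h (iv) or 24 h (po), precipitated with CH3CN, and measured by C18 HPLC-MS/MS.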

[9] = Tmax in rat at 3 mg/kg, po or 1 mg/kg, iv by MS/MS analysis; assay type: ADME, organism-based; settings: in vivo
In short: as §1

[10] = Oral bioavailability in rat at 3 mg/kg after 24 hrs by MS/MS analysis; assay type: ADME, organism-based; settings: in vivo
In short: as §1

[11] = AUC in rat at 1 mg/kg, iv after 48 hrs by MS/MS analysis; assay type: ADME, organism-based; parameters: time < 48 hr, dose 1 mg/kg, route intravenous; settings: plasma
In short: as §1

[12] = Cmax in rat at 3 mg/kg, po or 1 mg/kg, iv by MS/MS analysis; assay type: ADME, organism-based; settings: in vivo
In short: as §1

[13] = molecular target: Tyrosine-protein kinase ABL1 (Homo sapiens, UniProt P00519)
[14] = Aqueous solubility at pH 6.8; assay type: physicochemical
[15] = Terminal half life in iv dosed rat; assay type: ADME, organism-based; settings: in vivo, read-out: beta t1/2 (converted)
In short: (§2)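 Conscious rats given an iv bolus, then oral dosing at 3 mg/kg as a suspension in 0.5% carboxymethyl cellulose in bidistilled water. Clearance, volume of distribution, terminal half-life, oral AUC and bioavailability were derived.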

Rattus norvegicus [16] = assay: AUC in rat at 3 mg/kg, po; assay type: ADME, organism-based, Plasma; parameters: dose 3 mg/kg, route oral; settings: in vivo
In short: as §2

[17] = Volume of distribution in iv dosed rat; assay type: ADME, organism-based; settings: in vivo
In short: as §2

Rattus norvegicus [18] = assay: Oral bioavailability in rat at 3 mg/kg; assay type: ADME, organism-based; settings: in vivo
In short: as §2

[19] = Half life in rat at 1 mg/kg, iv after 48 hrs by MS/MS analysis; settings: in vivo
[20] = Clearance in rat at 1 mg/kg, iv after 48 hrs by MS/MS analysis; settings: in vivo

Sequence of Non-receptor tyrosine-protein kinase TYK2 (P29597 whole entry): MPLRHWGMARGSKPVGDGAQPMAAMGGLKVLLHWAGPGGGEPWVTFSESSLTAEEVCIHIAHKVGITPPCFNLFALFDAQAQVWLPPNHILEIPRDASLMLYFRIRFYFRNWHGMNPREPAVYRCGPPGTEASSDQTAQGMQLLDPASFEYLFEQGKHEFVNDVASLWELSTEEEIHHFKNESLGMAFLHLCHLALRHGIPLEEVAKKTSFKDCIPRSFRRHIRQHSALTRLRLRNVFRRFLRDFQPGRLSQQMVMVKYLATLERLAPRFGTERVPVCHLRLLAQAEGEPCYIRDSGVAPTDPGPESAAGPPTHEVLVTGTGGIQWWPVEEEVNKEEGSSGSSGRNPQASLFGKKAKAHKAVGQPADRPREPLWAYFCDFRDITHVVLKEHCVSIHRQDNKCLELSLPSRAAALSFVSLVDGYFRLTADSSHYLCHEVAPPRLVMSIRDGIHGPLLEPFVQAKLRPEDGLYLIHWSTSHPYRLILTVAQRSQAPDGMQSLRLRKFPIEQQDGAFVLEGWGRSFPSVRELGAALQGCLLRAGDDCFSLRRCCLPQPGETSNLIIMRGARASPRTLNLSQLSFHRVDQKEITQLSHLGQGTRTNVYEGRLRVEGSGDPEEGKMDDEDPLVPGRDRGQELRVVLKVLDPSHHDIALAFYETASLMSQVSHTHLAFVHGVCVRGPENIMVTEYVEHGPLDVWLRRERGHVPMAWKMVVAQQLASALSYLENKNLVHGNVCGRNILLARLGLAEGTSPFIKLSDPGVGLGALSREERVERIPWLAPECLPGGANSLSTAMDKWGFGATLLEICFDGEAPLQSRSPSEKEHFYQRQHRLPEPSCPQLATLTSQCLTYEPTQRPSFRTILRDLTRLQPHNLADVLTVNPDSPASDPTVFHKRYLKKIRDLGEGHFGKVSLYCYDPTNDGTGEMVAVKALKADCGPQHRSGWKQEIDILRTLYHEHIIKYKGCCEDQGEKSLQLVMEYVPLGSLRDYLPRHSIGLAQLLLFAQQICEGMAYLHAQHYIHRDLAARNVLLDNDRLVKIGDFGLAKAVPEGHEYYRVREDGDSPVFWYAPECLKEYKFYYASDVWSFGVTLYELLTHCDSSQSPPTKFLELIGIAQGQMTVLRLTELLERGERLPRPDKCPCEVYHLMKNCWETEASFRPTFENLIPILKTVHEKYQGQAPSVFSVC
Sequence of Tyrosine-protein kinase JAK1 (P23458 whole entry): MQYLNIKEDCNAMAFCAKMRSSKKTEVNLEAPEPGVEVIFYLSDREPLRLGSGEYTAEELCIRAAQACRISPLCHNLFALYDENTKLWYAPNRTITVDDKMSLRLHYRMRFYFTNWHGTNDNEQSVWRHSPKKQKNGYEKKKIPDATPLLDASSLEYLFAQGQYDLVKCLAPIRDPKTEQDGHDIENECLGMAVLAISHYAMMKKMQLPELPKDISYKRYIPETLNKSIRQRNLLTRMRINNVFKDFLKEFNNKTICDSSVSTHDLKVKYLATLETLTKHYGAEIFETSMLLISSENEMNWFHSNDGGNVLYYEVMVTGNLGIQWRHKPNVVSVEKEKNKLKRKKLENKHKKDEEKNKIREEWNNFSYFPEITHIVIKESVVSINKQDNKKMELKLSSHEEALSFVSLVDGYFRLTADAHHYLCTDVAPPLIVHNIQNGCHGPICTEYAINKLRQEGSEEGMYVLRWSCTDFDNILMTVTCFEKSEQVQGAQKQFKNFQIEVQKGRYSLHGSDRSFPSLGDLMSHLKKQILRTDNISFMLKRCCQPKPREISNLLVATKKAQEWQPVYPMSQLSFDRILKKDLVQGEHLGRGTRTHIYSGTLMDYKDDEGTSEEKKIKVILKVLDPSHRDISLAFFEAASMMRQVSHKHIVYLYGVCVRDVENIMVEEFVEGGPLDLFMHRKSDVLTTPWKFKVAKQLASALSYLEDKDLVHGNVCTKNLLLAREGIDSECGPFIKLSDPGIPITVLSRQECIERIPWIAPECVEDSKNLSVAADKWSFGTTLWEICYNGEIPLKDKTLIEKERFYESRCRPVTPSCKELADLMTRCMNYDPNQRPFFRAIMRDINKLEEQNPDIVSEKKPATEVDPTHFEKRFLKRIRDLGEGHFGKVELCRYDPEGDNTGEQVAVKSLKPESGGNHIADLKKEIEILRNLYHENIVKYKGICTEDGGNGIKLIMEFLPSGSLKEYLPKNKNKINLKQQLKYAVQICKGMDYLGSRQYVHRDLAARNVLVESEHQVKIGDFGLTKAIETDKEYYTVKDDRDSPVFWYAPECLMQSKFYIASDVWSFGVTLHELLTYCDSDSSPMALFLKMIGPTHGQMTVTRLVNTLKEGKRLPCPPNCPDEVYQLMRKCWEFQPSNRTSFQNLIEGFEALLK
Sequence of Tyrosine-protein kinase JAK2 (O60674 whole entry): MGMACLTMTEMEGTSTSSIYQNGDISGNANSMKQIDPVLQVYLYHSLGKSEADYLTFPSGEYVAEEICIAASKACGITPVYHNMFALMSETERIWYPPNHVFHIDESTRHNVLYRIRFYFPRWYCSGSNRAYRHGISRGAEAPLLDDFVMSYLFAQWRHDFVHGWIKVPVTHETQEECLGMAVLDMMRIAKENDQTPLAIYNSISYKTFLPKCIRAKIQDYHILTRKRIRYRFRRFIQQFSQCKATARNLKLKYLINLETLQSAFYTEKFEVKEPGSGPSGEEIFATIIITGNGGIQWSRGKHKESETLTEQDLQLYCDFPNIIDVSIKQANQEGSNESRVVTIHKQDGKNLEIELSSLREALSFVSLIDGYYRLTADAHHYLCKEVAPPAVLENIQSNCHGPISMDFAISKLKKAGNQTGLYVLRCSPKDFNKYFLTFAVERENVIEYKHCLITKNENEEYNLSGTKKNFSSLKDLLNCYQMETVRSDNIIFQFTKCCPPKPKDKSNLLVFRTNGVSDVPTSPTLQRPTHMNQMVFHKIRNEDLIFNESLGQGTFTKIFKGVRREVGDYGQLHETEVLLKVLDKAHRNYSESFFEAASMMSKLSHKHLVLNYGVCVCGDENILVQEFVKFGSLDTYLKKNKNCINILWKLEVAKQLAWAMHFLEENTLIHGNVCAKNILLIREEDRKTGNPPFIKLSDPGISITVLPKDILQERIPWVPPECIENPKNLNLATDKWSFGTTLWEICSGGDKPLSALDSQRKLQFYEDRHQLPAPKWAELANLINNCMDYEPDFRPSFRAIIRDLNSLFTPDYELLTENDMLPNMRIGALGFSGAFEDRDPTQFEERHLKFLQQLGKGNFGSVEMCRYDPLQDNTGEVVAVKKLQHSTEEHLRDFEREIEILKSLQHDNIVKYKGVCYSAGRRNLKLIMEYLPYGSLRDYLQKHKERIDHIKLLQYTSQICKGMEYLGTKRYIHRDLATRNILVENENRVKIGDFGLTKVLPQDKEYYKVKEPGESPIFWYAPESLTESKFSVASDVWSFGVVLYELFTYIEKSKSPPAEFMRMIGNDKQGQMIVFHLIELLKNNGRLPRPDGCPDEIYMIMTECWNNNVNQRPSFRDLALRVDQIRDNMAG
Sequence of Tyrosine-protein kinase ABL1 (P00519 whole entry): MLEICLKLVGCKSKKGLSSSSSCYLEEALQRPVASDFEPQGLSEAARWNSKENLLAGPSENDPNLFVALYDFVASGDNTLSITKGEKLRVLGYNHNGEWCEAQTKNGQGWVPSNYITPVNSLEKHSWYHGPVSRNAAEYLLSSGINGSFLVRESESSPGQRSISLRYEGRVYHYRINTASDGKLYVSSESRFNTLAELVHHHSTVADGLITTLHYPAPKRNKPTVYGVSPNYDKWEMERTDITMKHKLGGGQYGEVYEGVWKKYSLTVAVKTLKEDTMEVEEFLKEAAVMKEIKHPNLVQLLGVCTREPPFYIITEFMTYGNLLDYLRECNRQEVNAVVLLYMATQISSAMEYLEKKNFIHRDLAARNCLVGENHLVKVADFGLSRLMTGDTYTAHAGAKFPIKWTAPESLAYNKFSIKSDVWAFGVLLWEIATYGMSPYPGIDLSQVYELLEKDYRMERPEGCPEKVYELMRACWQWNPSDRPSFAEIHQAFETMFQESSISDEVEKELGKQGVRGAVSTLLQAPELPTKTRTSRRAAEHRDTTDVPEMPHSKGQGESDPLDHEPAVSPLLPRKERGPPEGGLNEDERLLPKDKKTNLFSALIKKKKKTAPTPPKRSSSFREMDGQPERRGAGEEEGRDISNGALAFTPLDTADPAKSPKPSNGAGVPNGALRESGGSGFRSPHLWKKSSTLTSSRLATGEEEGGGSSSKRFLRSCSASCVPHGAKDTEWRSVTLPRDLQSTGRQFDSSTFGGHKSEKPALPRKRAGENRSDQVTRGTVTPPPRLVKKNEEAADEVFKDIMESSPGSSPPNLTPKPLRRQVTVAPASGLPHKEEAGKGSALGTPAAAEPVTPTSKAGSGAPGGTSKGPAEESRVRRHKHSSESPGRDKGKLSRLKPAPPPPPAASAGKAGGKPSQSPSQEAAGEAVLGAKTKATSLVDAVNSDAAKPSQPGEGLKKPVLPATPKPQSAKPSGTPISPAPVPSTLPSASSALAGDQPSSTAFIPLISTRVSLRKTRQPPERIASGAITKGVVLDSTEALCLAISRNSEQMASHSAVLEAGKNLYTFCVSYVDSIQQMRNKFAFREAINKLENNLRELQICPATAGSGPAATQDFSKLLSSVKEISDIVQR

| Compound | IC50 [1] [µM] | IC50 [2] [µM] | IC50 [3] [µM] | GI50 [5] [µM] | IC50 [6] [µM] | further results |
| --- | --- | --- | --- | --- | --- | --- |
| COc1cc(-c2cnc3cccc(-c4ccc(CN5CCOCC5)cc4F)c3n2)cc(OC)c1OC | 9.9 | 9.3 | 4.7 | – | – | – |
| Cc1cc(-c2cnc3cccc(-c4ccc(CN5CCS(=O)(=O)CC5)cc4)c3n2)ccc1C(=O)N1CCN(C)CC1 | 0.232 | – | 0.089 | 0.096 | 0.0071 | pKa [4]: 3.9; logP [7]: 2.8 |
| COc1cc(-c2cnc3cccc(-c4ccc(CC(=O)N5CCS(=O)(=O)CC5)cc4)c3n2)cc(OC)c1OC | – | 0.34 | 0.035 | 0.119 | – | – |
| COc1cc(-c2cnc3cc(F)cc(-c4ccc(CC(=O)N5CCOCC5)cc4)c3n2)cc(OC)c1OC | > 10 | > 10 | 0.94 | – | 0.101 | – |
| COc1cc(-c2cnc3cc(C)cc(-c4ccc(CC(=O)N5CCS(=O)(=O)CC5)cc4)c3n2)cc(OC)c1OC | > 10 | > 10 | > 10 | – | 4.2 | – |
| COc1cc(-c2cnc3cccc(-c4ccc(CN5CCOCC5)c(F)c4)c3n2)cc(OC)c1OC | – | 2.2 | 0.25 | – | 0.02 | – |
| COc1cc(-c2cnc3cccc(-c4ccc(CN5CCOCC5)cc4)c3n2)cc(OC)c1OC | > 10 | > 10 | 1.5 | – | – | – |
| Cc1cc(-c2cnc3cccc(-c4ccc(CN5CCOCC5)c(F)c4)c3n2)ccc1C(=O)N1CCOCC1 | 0.63 | 0.52 | 0.19 | 0.226 | 0.0125 | – |
| Fc1cc(-c2cccc3ncc(-c4cnn(C5CCNCC5)c4)nc23)cc(F)c1CN1CCOCC1 | – | – | – | 0.088 | – | Vd [8]: 33 L/kg; Tmax [9]: 7 h; pKa [4]: 5.5; bioavailability [10]: 31%; AUC at 48 h [11]: 1.47 µM·h; Cmax [12]: 16 nM; IC50 [13]: 0.08 µM; solubility [14]: > 1500 µg/mL |
| COc1cc(-c2cnc3cccc(-c4ccc(C(=O)N5CCOCC5)cc4)c3n2)cc(OC)c1OC | – | 2.9 | 0.39 | – | – | – |
| COc1cc(-c2cnc3cccc(-c4ccc(CN5CCOCC5)cc4C)c3n2)cc(OC)c1OC | 2.7 | 4.2 | 1.2 | – | 0.685 | – |
| Cc1cc(-c2cccc3ncc(-c4ccc(C(=O)N5CCOCC5)c(C)c4)nc23)ccc1CN1CCOCC1 | 0.408 | 0.439 | 0.362 | – | – | – |
| Cc1cc(-c2cnc3cccc(-c4cc(F)c(CN5CCOCC5)c(F)c4)c3n2)ccc1C(=O)N1CCOCC1 | 0.13 | 0.12 | 0.06 | 0.135 | 0.0031 | – |
| COc1cc(-c2cnc3cccc(-c4ccc(CN5CCS(=O)(=O)CC5)cc4)c3n2)cc(OC)c1OC | – | 0.52 | 0.098 | – | – | – |
| COc1cc(-c2cnc3cccc(-c4ccc(C(=O)N5CCOCC5)c(C)c4)c3n2)cc(OC)c1OC | – | 1.4 | 0.46 | – | 0.02 | – |
| CNS(=O)(=O)c1ccc(-c2cccc3ncc(-c4cc(OC)c(OC)c(OC)c4)nc23)cc1 | 1.3 | 0.64 | 0.13 | – | – | half-life [15]: 1.69 h; AUC (Rattus norvegicus [16]): 4 µg·min/mL; Vd [17]: 6.75 L/kg; F (Rattus norvegicus [18]): 34% |
| CN1CCN(c2ccc(-c3cnc4cccc(-c5cc(F)c(CN6CCS(=O)(=O)CC6)c(F)c5)c4n3)cn2)CC1 | 0.23 | 0.086 | 0.082 | 0.098 | 0.0068 | Vd [8]: 13.2 L/kg; Tmax [9]: 8 h; pKa [4]: 3.6; bioavailability [10]: 100%; AUC at 48 h [11]: 0.76 µM·h; half-life at 48 h [19]: 4.8 h; Cmax [12]: 47 nM; clearance at 48 h [20]: 39 mL/min/kg; logP [7]: 3.8; solubility [14]: 4 µg/mL (≈ 7.08 µM) |
| COc1cc(-c2cnc3cccc(-c4ccc(CN5CCOCC5)c(C)c4)c3n2)cc(OC)c1OC | – | 7.13 | 1.85 | – | – | – |
| CN1CCN(c2ccc(-c3cnc4cccc(-c5cc(F)c(CN6CCOCC6)c(F)c5)c4n3)cc2)CC1 | 0.166 | 0.094 | 0.028 | 0.152 | 0.0043 | Vd [8]: 18.9 L/kg; Tmax [9]: 5.8 h; pKa [4]: 4.5; bioavailability [10]: 100%; AUC at 48 h [11]: 1.65 µM·h; half-life at 48 h [19]: 13.4 h; Cmax [12]: 74 nM; clearance at 48 h [20]: 19 mL/min/kg; logP [7]: 4; solubility [14]: 4 µg/mL (≈ 7.76 µM) |
| COc1cc(-c2cnc3cccc(-c4ccc(CC(=O)N5CCOCC5)cc4)c3n2)cc(OC)c1OC | – | – | 0.091 | 0.228 | 0.013 | – |

Source: ChEMBL document CHEMBL1156975, “Discovery and SAR of potent, orally available 2,8-diaryl-quinoxalines as a new class of JAK2 inhibitors” (Bioorg Med Chem Lett, 2010)
